ChEMBL document CHEMBL2375209, “Fungal ABC transporter-associated activity of isoflavonoids from the root extract of Dalea formosa” (2013)
In brackets after ≈: the same amount, converted by molar mass. Activity calls are given as the source filed them. The calls are words filed in the database; no cut-off is given here.

What was measured:
Type in all cases: functional
Nakaseomyces glabratus = assay: Antifungal activity against wild type Candida glabrata CCM 8270 after 46 to 50 hrs by broth microdilution assay
Summary of the method: (§1)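 CLSI M27-A broth microdilution in MOPS-buffered (pH 7) RPMI 1640. Samples added from DMSO stocks (solvent ≤1.2%, matched in controls), serially diluted before inoculation. Growth read as OD550 plus visual inspection at 24 and 48 h. MIC = lowest concentration inhibiting growth ≥80% vs drug-free control; three independent measurements.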

Saccharomyces cerevisiae [1] = assay: Antifungal activity against PDR5/SNQ2/YOR1 deficient Saccharomyces cerevisiae after 24 to 48 hrs by microdilution assay
Summary of the method: (§2)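 96-well microdilution; samples added from DMSO stocks (solvent ≤1.2%, matched in controls), serially diluted before inoculation; trifluoperazine, ketoconazole and fluconazole as positive controls. Growth read as OD550 plus visual inspection at 24 and 48 h. MIC = lowest concentration giving ≥80% growth inhibition vs drug-free control; values observed in three independent measurements.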

Saccharomyces cerevisiae [2] = assay: Antifungal activity against PDR5/SNQ2/YOR1 deficient Saccharomyces cerevisiae expressing PDR1 to 3 allele after 24 to 48 hrs by microdilution assay; summary of the method: as §2
Saccharomyces cerevisiae [3] = assay: Antifungal activity against wild type Saccharomyces cerevisiae after 24 to 48 hrs by microdilution assay; summary of the method: as §2
Saccharomyces cerevisiae [4] = assay: Antifungal activity against PDR1/PDR3 deficient Saccharomyces cerevisiae after 24 to 48 hrs by microdilution assay; summary of the method: as §2
Saccharomyces cerevisiae [5] = assay: Antifungal activity against PDR5/SNQ2/YOR1 deficient Saccharomyces cerevisiae expressing PDR1 to 3 allele and heterologously overproduced Cdr1p gene after 24 to 48 hrs by microdilution; summary of the method: as §2
Candida albicans = assay: Antifungal activity against wild type Candida albicans CCM 8320 after 46 to 50 hrs by broth microdilution assay; summary of the method: as §1

Compound | MIC (Nakaseomyces glabratus) [µg/mL] | MIC (Saccharomyces cerevisiae [1]) [µg/mL] | MIC (Saccharomyces cerevisiae [2]) [µg/mL] | MIC (Saccharomyces cerevisiae [3]) [µg/mL] | MIC (Saccharomyces cerevisiae [4]) [µg/mL] | MIC (Saccharomyces cerevisiae [5]) [µg/mL] | MIC (Candida albicans)
C=CC(C)(C)c1cc([C@]2(O)COc3cc(O)c(CC=C(C)C)c(O)c3C2=O)c(O)cc1O | 122 (≈ 277 µM) | 3.8 (≈ 8.63 µM) | 3.8 (≈ 8.63 µM) | 61 (≈ 138 µM) | 15.2 (≈ 34.5 µM) | 244 (≈ 554 µM) | inactive
C=CC(C)(C)c1cc([C@@H]2COc3c(ccc(O)c3O)C2)c(OC)cc1OC |  | 3.8 (≈ 10.3 µM) | 3.8 (≈ 10.3 µM) | 15.2 (≈ 41 µM) | 3.8 (≈ 10.3 µM) | 61 (≈ 165 µM) | 
COc1ccc(C[C@H]2OC(=O)C=C2c2ccc(O)cc2O)cc1 | 244 (≈ 781 µM) |  |  |  |  |  | inactive
COc1ccc([C@H]2COc3c(ccc(O)c3O)C2)c2c1C=CC(C)(C)O2 | 30.5 (≈ 86.1 µM) | 30.5 (≈ 86.1 µM) | 30.5 (≈ 86.1 µM) | 30.5 (≈ 86.1 µM) | 15.2 (≈ 42.9 µM) | 244 (≈ 688 µM) | 61 µg/mL (≈ 172 µM)
COc1ccc([C@H]2COc3c(ccc(O)c3O)C2)c(O)c1CC=C(C)C |  | 3.8 (≈ 10.7 µM) | 3.8 (≈ 10.7 µM) | 15.2 (≈ 42.6 µM) | 3.8 (≈ 10.7 µM) | 30.5 (≈ 85.6 µM) | 

More lines, in order of falling MIC (Saccharomyces cerevisiae [1]), values ahead:

MIC (Nakaseomyces glabratus) [µg/mL] | MIC (Saccharomyces cerevisiae [1]) [µg/mL] | MIC (Saccharomyces cerevisiae [2]) [µg/mL] | MIC (Saccharomyces cerevisiae [3]) [µg/mL] | MIC (Saccharomyces cerevisiae [4]) [µg/mL] | MIC (Saccharomyces cerevisiae [5]) [µg/mL] | MIC (Candida albicans) | Compound
30.5 (≈ 90.1 µM) | 1.9 (≈ 5.61 µM) | 1.9 (≈ 5.61 µM) | 30.5 (≈ 90.1 µM) | 3.8 (≈ 11.2 µM) | > 244 | inactive | COc1ccc2c(c1CC=C(C)C)O[C@@H]1c3ccc(O)cc3OC[C@H]21 [ENT-SANDWICENSIN]
7.6 (≈ 20.6 µM) | 1.9 (≈ 5.16 µM) | 1.9 (≈ 5.16 µM) | 7.6 (≈ 20.6 µM) | 1.9 (≈ 5.16 µM) | 244 (≈ 662 µM) | 15 µg/mL (≈ 40.7 µM) | COc1ccc(C2COc3cc(O)cc(O)c3C2=O)c2c1C=CC(C)(C)O2 (racemic)
 | 0.95 (≈ 2.24 µM) | 0.95 (≈ 2.24 µM) | 15.2 (≈ 35.8 µM) | 0.95 (≈ 2.24 µM) | > 244 |  | C=CC(C)(C)c1cc(C2COc3cc(O)c(CC=C(C)C)c(O)c3C2=O)c(O)cc1O (racemic)
